Screening results as filed in PubChem BioAssay.
Hits are enriched below; roughly 2.5% of the tested compounds scored in any of these assays.
NPY-Y1 antag = NPY-Y1 (human) receptor antagonism; HEK293-CNG Y1 cells, membrane potential fluorescence; NPY at EC95, then isoproterenol; 200,000 tested, 1% active; P25929; inhibition, % at 3.6 µM;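 active = inhibition above the campaign mean inhibition of all tested compounds plus 3 SD, cut at about 20% in these data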;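 also: 0% = DMSO wells given NPY plus isoproterenol and 100% = isoproterenol alone without NPY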
Target sequence (P25929 whole entry, looked up): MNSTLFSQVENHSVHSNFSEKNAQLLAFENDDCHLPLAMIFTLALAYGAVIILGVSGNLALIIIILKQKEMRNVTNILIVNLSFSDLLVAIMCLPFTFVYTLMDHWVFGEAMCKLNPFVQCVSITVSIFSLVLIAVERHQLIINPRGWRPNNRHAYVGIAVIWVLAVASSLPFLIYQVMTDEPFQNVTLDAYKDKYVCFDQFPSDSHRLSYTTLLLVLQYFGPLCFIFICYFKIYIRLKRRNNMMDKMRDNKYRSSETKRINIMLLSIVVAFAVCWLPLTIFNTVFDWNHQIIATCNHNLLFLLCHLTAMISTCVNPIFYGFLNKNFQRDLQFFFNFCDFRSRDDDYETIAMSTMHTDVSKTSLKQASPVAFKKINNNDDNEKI
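Assay system: HEK293 Y1/CNG channel cell line; Doses: single compound dose of 3.6 µM, 0.4% DMSO; Timing: dye 3 h, compound 60 min room temperature, stimulation 45 min; Technique: Membrane-potential fluorescent dye readout; Measure: % inhibition of NPY effect.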
NPY2 pot ag = potentiates or activates human NPY-Y2 receptor. activation, % at 3.6 µM. cells expressing NPY-Y2, potentiator/agonist read-out. 220,000 tested, 0.45% active; in the data active = activation above about 27%;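 also: cells stimulated with NPY near EC25 plus isoproterenol at EC100; 0% = vehicle plus submaximal agonist and 100% = vehicle plus saturating agonist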
NPY Y2 blocker = NPY-Y2 (human) receptor antagonism | P49146 | NPY-Y2 expressing cells, antagonist mode | inhibition, % at 2.7 µM | 140,000 tested, 0.99% active | AID 793; in the data active = inhibition above about 17%;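 also: 0% = vehicle with agonist challenge and 100% = reference antagonist with challenge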
INS promoter inh = TRM-6 insulin promoter activity inhibition | TRM-6 cells, insulin promoter-eGFP reporter, imaging; reporter expression induced with tamoxifen | inhibition, % at 2 µM | 130,000 tested, 0.9% active;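 active = inhibition above the mean plus 3 SD, with well images judged a real hit on visual review, cut at about 60% in these data, passing the limit was not always enough; inconclusive = inhibition over the cutoff but images rejected on review; inactive = inhibition not above the cutoff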
NPY-Y1 PAM-ag = potentiators or agonists of human neuropeptide Y receptor Y1; 220,000 tested, 0.37% active; activation, % at 3.6 µM; AID 1304; NPY-Y1 expressing cells, potentiator/agonist activation; in the data active = activation above about 33%, passing the limit was not always enough;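 also: cells stimulated with NPY at EC10 then isoproterenol at EC100; 0% = low agonist plus stimulus and 100% = saturating agonist plus stimulus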
Insulin prom up = MIN6 insulin promoter up-regulation; MIN6 insulin promoter-GFP reporter, high-content imaging; stronger effect = higher value; z-score at 5 µM; 190,000 tested, 0.3% active;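 active = z-score above 3 at 5 µM with at least 500 cells counted in the well; inconclusive = wells under 500 cells, flagged as cytotoxic or low count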
* hit, by the source's call; ? = inconclusive; . = no result given.

SMILES | NPY-Y1 antag | NPY2 pot ag | NPY Y2 blocker | INS promoter inh | NPY-Y1 PAM-ag | Insulin prom up
COc1ccc(C(=O)C(CN2CCOCC2)c2ccccc2)cc1 (configuration not stated) | 4 | -10 | 0 | 92* | -9 | -3.7
CCOc1ccc(Oc2ccc(NC(=O)[C@@H](NC(N)=O)[C@@H](C)CC)cc2)cc1 | . | 1 | . | . | 3 | .
CCN(CC)CCCNc1nc2cc(OC)c(OC)cc2c2nc(-c3cccnc3)nn12 | -1 | -18 | 4 | 25 | -14 | -3.4
CCc1nc(N[C@@H](Cc2c[nH]c3ccccc23)C(=O)O)c2oc3ccccc3c2n1 | 3 | -14 | 1 | -21 | -4 | .
O=C(N/N=C/C=C/c1ccco1)c1cccnc1 | 9 | -8 | 3 | 100* | 1 | -0.71
CCOC(=O)C(C)(C)N(Cc1ccc(Cl)cc1)S(=O)(=O)c1ccc(Cl)c([N+](=O)[O-])c1 | -12 | 66* | 1 | -7 | 65* | 0.5
Cn1cc(C=O)c2cc(S(=O)(=O)N3CCOCC3)ccc21 | 4 | -10 | 1 | 50 | -5 | -0.15
CCOC(=O)CSc1nc2cc(S(=O)(=O)Nc3ccccc3OC)ccc2o1 | -2 | 45* | -1 | 27 | 70* | 0.25
CCCc1ccc(C(=O)NNc2ccc(F)cc2)cc1 | . | 46* | . | . | 51* | -0.99
CCOC(=O)/C=C1\SCC(=O)N1CCOc1cccc(Br)c1 | 7 | -19 | 5 | -23 | -20 | 0.1
Cc1nc2cc(C(F)(F)F)ccc2n1C | -1 | 1 | . | 75* | -1 | -0.3
N=c1c2c(ncn1Cc1ccco1)Oc1ccc3ccccc3c1C2c1ccccc1 (configuration not stated) | 39* | 5 | 33* | . | -11 | 0.26
C1CCN(c2nc(N3CCCC3)nc(N3CCNCC3)n2)C1 | -8 | 69* | 3 | . | 79* | .
O=C(Oc1ccc(NC2=C(Cl)C(=O)c3ccccc3C2=O)cc1)c1ccc([N+](=O)[O-])cc1 | 5 | -5 | 4 | 62* | 5 | -0.06
COC(=O)c1cccc(N(C(=O)c2cnccn2)C(C(=O)NC2CCCCC2)c2cn(C)nc2C)c1 (configuration not stated) | -4 | -10 | 0 | 62 | 3 | 1.5
COc1ccc(OC)c(NC(=O)COC(=O)/C=C/c2ccc(Cl)cc2)c1 | 0 | 8 | 16 | 31 | -30 | 0.04
CS(=O)(=O)c1ccc2nc(NC(=O)CCN3C(=O)c4ccccc4C3=O)sc2c1 | -3 | 1 | . | . | 6 | 0.83
CCOc1ccccc1N(CC(=O)NCc1ccccc1)C(=O)CCC(=O)Nc1cc(C)ccn1 | 10 | 1 | . | . | 8 | 0.86
CC(C)Cc1nc(C(N)=O)c2[nH]c(=O)n(-c3ccc(F)cc3)c2n1 | -1 | -4 | 1 | . | -4 | 0.26
CNC(=O)Nc1cccc(C(F)(F)F)c1 | -3 | 6 | 2 | 81* | 4 | 0.54
N#C/C(=C\c1cn[nH]c1-c1ccc(Cl)cc1)C(=O)NC1CC1 | 9 | 1 | 3 | 79* | -20 | -0.92
O=C(NCCCn1ccnc1)/C(=C\c1cccs1)NC(=O)c1ccco1 | 3 | 17 | 3 | 0 | -4 | -0.12
COc1ccc(C(=O)NC2CCCCCC2)cc1S(=O)(=O)N1CCCC1 | 5 | 0 | . | 11 | 10 | -0.37
CC(=O)c1cc(CC(=O)N2CCc3c([nH]c4ccccc34)C2c2ccccn2)cs1 (configuration not stated) | 22* | 2 | . | 0 | 5 | 0.68
COc1ccc(OCC(O)Cn2c(=N)n(CCN3CCCCC3)c3ccccc32)cc1 (configuration not stated) | 34* | -20 | 19* | -129 | -43 | -4.5
SMILES | NPY-Y1 antag | NPY2 pot ag | NPY Y2 blocker | INS promoter inh | NPY-Y1 PAM-ag | Insulin prom up
COc1ccc2cc(C#N)c(NC(C)C)nc2c1 | 1 | 2 | 2 | 86* | -20 | 0.51
Cc1cc(C)cc(NC(=S)NCCN(C2CCCCC2)C2CCCC2)c1 | 21* | -21 | . | . | -14 | -0.41
O=C(NC1CCCCCC1)C1Cc2ccccc2CN1C(=O)c1ccco1 (configuration not stated) | 9 | -2 | . | . | -4 | -0.33
O=c1ccc(NS(=O)(=O)c2ccccc2)cn1Cc1ccc(Cl)c(Cl)c1 | -8 | -15 | 0 | -60 | -23 | 4.3*
CCN(c1ccccc1)S(=O)(=O)c1ccc(C(=O)Nc2nnc(C3CC3)o2)cc1 | -1 | 9 | . | 78* | 9 | -3.1
O=C(c1sc2cc([N+](=O)[O-])ccc2c1Cl)N1CCOCC1 | -4 | 11 | 1 | 3 | 13 | .
CC1(C)CC(C(CCN(Cc2ccccc2)C(=O)c2ccco2)c2ccc(F)cc2)CCO1 (configuration not stated) | 29* | -4 | 33* | . | -18 | -0.06
COc1ccc(C2=Nn3c(nnc3-c3ccccn3)SC2)cc1OC | 2 | -1 | 2 | . | -3 | 0.43
COc1cccc(-c2ccc(SCC(=O)c3ccccc3)nn2)c1 | 13 | -20 | . | 78* | -14 | 0.28
O=C(CSc1nccc(=O)[nH]1)Nc1ccc2c(c1)OCCO2 | 12 | -34 | . | . | -15 | -0.61
CCOc1ccc(NC(=O)CCN2CCN(S(=O)(=O)c3cc(Cl)ccc3OC)CC2)cc1 | -10 | 14 | -1 | 38 | 39 | 0.83
COC(=O)C/C=C/[C@@H](C)[C@@H](/C=N/OC[C@H]1O[C@H](c2ccccc2)C=C[C@@H]1Oc1ccc(OC)cc1)OC | 25* | 2 | 19* | -48 | -39 | -0.18
Cc1ccc(C2=NC3(CCCCC3)NC2=S)cc1 | -4 | 17 | 0 | 62* | 9 | -0.3
Cc1c(CNC(=O)c2cnn3c2NC(c2ccc(Br)cc2)CC3C(F)(F)F)cnn1C (configuration not stated) | 7 | 1 | 4 | 81* | 2 | 0.29
c1ccc(-c2c[n+]3c(n2-c2ccccc2)CCC3)cc1 | . | 4 | . | . | 9 | ?
Cc1[nH]n(-c2ccccc2)c(=O)c1C(C[N+](=O)[O-])c1ccccc1Cl (configuration not stated) | 5 | -5 | 4 | -50 | -4 | 0.19
Brc1ccc(-c2csc(/N=C/N3CCOCC3)n2)cc1 | 35* | -12 | 8 | 22 | -23 | -0.96
CCOc1ccccc1N(C(=O)c1ccco1)C(C(=O)NC1CCCC1)c1cccnc1 (configuration not stated) | 1 | -1 | 0 | -9 | -8 | -0.6
Cn1c(CSCc2ccccc2)nnc1SCC(=O)Nc1ccc(C(=O)O)cc1 | -5 | 2 | . | . | -2 | 0.29
CCN(CC)S(=O)(=O)c1cccc(-n2c(O)c(C=Nc3ccccc3C(=O)O)c3ccccc3c2=O)c1 | . | 74* | . | . | 48* | 0.56
Nc1ncc(Br)cc1N=Cc1ccccc1 | 0 | -11 | 3 | 76* | -2 | -0.38
COC(=O)CSc1nc2[nH]ncc2c(=O)[nH]1 | -1 | 0 | . | . | 9 | 0.51
Cc1cc([N+](=O)[O-])ccc1NC(=O)C(C)N1CCN(c2ccccn2)CC1 (configuration not stated) | 3 | -6 | . | . | 18 | -0.03
CC(C)(C)CC(=O)NCc1ccc(F)cc1 | 2 | -12 | 3 | 73* | -9 | -0.26
CC(C)(C)NC(=O)c1ccccc1-c1nc(-c2ccccc2Cl)no1 | 4 | -21 | 10 | -27 | -21 | .
O=C(CN1CCC(n2nnc3cc(F)ccc32)CC1)NCCc1ccccc1 | 1 | 12 | 0 | 0 | -7 | -0.25
